The subject of one data set is B16-F10. Briefly: Cytotoxicity against mouse B16-F10 cells assessed as reduction in cell viability incubated for 72 hrs by MTS assay. Particulars: B16-F10, 72 h. In kind it is functional, cell-based. The procedure, abridged:
(§1)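 Cell lines: MNT-1 and A375 (human melanoma), B16F10 (murine melanoma) and HaCaT (human keratinocytes). Compounds incubated with cells for 72 h; IC50 reported in μM.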

Data set [1] is described as follows: Cytotoxicity against human MNT-1 cells assessed as reduction in cell viability incubated for 72 hrs by MTS assay. In kind it is functional, cell-based. As to conditions: MNT-1, 72 h. A digest of the protocol: as §1
The next data set concerns HaCaT. In words: Cytotoxicity against human HaCaT cells assessed as reduction in cell viability incubated for 72 hrs by MTS assay. In kind it is cell-based. A digest of the protocol: as §1
Data set [2] can be described thus: 1-Octanol/phosphate buffer apparent partition coefficient, logP of the compound measured after 30 mins by HPLC analysis. Type of data set: physicochemical.
A short description of data set [3]: Selectivity index, ratio of IC50 for human HaCaT cells to IC50 for human cells by MTS assay.
Data set [4] can be described thus: Selectivity index, ratio of IC50 for human HaCaT cells to IC50 for human MNT-1 cells by MTS assay.
The nature of data set [5]: Selectivity index, ratio of IC50 for human HaCaT cells to IC50 for mouse B16-F10 cells by MTS assay. As to conditions: HaCaT cells and B16-F10 cells, read-out: Ratio IC50. Type of data set: toxicity. The procedure, abridged: (§2)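 Human HaCaT keratinocytes and the melanoma line (human A375 or murine B16F10) were each incubated with compound for 72 h, and IC50 was determined in each line. Selectivity index is HaCaT IC50 divided by melanoma-line IC50.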

The nature of data set [6]: Half life of the compound in PBS buffer at pH 7.4 by HPLC analysis. In kind it is physicochemical. A digest of the protocol:
(§3)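 Stability run at 37 °C in PBS pH 7.4 or 80% human plasma. HPLC followed loss of parent and appearance of hydrolysis products over at least 3 half-lives. Decay fitted pseudo-first-order: kobs taken as the slope of ln(concentration) vs time, and t1/2 calculated from kobs.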

Data set [7] is described as follows: Half life in 80% human plasma by HPLC analysis. In kind it is ADME, cell-free. A digest of the protocol:
as §3

Data set [8] concerns the target T1, Tyrosinase (Agaricus bisporus, UniProt O42713).
T1 sequence (O42713 whole entry): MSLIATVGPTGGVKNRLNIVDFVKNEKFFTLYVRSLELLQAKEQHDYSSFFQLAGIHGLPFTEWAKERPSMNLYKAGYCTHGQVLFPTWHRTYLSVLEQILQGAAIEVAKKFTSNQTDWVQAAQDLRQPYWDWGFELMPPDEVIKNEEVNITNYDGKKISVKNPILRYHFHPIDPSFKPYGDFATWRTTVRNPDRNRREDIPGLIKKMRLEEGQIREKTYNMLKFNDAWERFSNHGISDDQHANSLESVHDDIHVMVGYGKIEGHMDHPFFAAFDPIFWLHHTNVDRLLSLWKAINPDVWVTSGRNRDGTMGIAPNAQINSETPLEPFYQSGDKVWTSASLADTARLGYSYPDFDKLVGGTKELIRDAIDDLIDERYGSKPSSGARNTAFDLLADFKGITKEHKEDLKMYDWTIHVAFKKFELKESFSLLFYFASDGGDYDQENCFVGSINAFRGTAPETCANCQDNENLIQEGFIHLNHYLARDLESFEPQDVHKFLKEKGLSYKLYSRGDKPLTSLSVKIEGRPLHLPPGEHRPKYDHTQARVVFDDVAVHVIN
Briefly: Substrate activity at mushroom tyrosinase assessed as half-life of the compound by HPLC analysis. Type of data set: ADME. The procedure, abridged:
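Incubated with mushroom tyrosinase at 100 units/mL. Reaction followed by HPLC to derive substrate half-life (min).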

In data set [9] the target is T1, Tyrosinase. Briefly: Drug metabolism assessed as mushroom tyrosinase-mediated drug oxidation by measuring 3-(4-cyanophenyl)-N-(2-(3,4-dioxocyclohexa-1,5-dienylthio)ethyl)-1-methyltriaz-2-ene-1-carboxamide formation measured after 2 hrs by HPLC analysis. In kind it is ADME.
In data set [10] the target is T1, Tyrosinase. Briefly: Drug metabolism assessed as mushroom tyrosinase-mediated drug oxidation by measuring compound 18c formation measured after 0.5 to 4 mins by HPLC analysis. Type of data set: ADME. Particulars: time 0.5-4 min.
Data set [11] has as its target T1, Tyrosinase. In words: Drug metabolism assessed as mushroom tyrosinase-mediated drug oxidation by measuring dihydroxylated metabolite formation with m/z 344 by mass spectrometry. In kind it is ADME.
Data set [12] in a line: Selectivity index, ratio of IC50 for human HaCaT cells to IC50 for human A-375 cells by MTS assay. A digest of the protocol:
as §2

The subject of another data set is A-375. Briefly: Cytotoxicity against human A-375 cells assessed as reduction in cell viability incubated for 72 hrs by MTS assay. Type of data set: functional, cell-based. As to conditions: A-375, 72 h. A digest of the protocol: as §1
The target in data set [13] is T1, Tyrosinase. Briefly: Drug metabolism assessed as mushroom tyrosinase-mediated drug oxidation by measuring dihydroxylated metabolite formation with m/z 410 by mass spectrometry. Type of data set: ADME.
The target of data set [14] is T1, Tyrosinase. Briefly: Drug metabolism assessed as mushroom tyrosinase-mediated drug oxidation by measuring dihydroxylated metabolite formation with m/z 408 by mass spectrometry. Type of data set: ADME.
Data set [15] is described as follows: Hepatotoxicity in rat liver microsomes assessed as GSH depletion measured after 180 mins by Ellman's method. In kind it is toxicity, Microsome. As to conditions: 3 h.
Data set [16] can be described thus: Drug metabolism in rat liver microsomes assessed as CYP450-mediated o-quinone formation measured after 3 hrs by HPLC analysis. Type of data set: ADME, Microsome.
Substrate in data set [17]: CN(/N=N/c1ccc(C#N)cc1)C(=O)NCCSc1ccc(O)cc1
Briefly: (§4) Substrate activity at mushroom tyrosinase assessed as Km by Michaelis-Menten based analysis. Type of data set: ADME, Agaricus bisporus.

Substrate in data set [18]: Cc1ccc(/N=N/N(C)C(=O)NCCSc2ccc(O)cc2)cc1
The data set is described as §4. Type of data set: ADME, Agaricus bisporus.

Substrate in data set [19]: CCOC(=O)c1ccc(/N=N/N(C)C(=O)NCCSc2ccc(O)cc2)cc1
The data set is described as §4. Type of data set: ADME, Agaricus bisporus.

A value given as a limit tells only on which side of the number the result lay.

In the case of `CN=NNc1ccc(C#N)cc1`, the IC50 (with B16-F10; in [1]; in the data set with HaCaT) was over 60 µM each time.

As to `Cc1ccc(/N=N/N(C)C(=O)NCCSc2ccc(O)cc2)cc1`, in data set [2], the log distribution coefficient (logD) at 0.5 h was 4.21. Also, the “Ratio IC50” value in [3] and in [4] was 2 each time. Moreover, the IC50 is 78.3 µM with B16-F10, 74.1 µM in [1] and over 130 µM in the data set on HaCaT. The selectivity ratio in [5] came out at 2. Besides, the half-life in data set [6] is over 240 h; in [7] it was 88.5 h; at Tyrosinase [8], 1.9 min.

`CC(=O)c1ccc(/N=N/N(C)C(=O)NCCSc2ccc(O)cc2)cc1`: the logD at 0.5 h in data set [2] was determined as 3.44. Moreover, the “Ratio IC50” value in data set [3] and in data set [4] was 2 each time. Also, the IC50 is over 75 µM with B16-F10, over 75 µM in data set [1] and over 150 µM with HaCaT. Besides, the selectivity ratio in [5] worked out at 2. Further, the figures for the half-life (in data set [6]; in data set [7]; on Tyrosinase [8]) were over 240 h, 61.6 h and 1 min, respectively.

`NCCSc1ccc(O)cc1`: the results for the IC50 (with B16-F10; in [1]; with HaCaT) were over 75 µM, 42.8 µM and over 125 µM, respectively. For the same molecule, the “Ratio IC50” value in data set [4] is recorded as “>=3”.

As for `CN=NNc1ccc(C(C)=O)cc1`, the results for the IC50 (in the data set on B16-F10; in data set [1]; in the data set with HaCaT) were over 75 µM, over 75 µM and over 130 µM, respectively.

In the case of `CN(/N=N/c1ccc(C#N)cc1)C(=O)NCCSc1ccc(O)cc1`, the logD at 0.5 h in data set [2] is 3.49. Further, the “Ratio IC50” value in data set [3] and in data set [4] was 2 each time. Moreover, the IC50 with B16-F10 was over 75 µM; in [1], over 75 µM; with HaCaT, over 150 µM. Moreover, the Drug metabolism result is “Metabolite_Notdetected” at Tyrosinase [9] and “Metabolite_Detected” on Tyrosinase [10]. Also, the selectivity ratio in data set [5] was found to be 2. Besides, the half-life in data set [6] was over 240 h; in data set [7] it was 74 h; on Tyrosinase [8], 0.5 min.

For the molecule `Cc1ccc(/N=N/N(C)C(=O)CCSc2ccc(O)cc2)cc1`, the values for the IC50 in the data set with B16-F10, in the data set on HaCaT and with A-375 were over 75 µM, 45.8 µM and 47 µM, respectively. Moreover, the “Ratio IC50” value is 2 in data set [4] and under 1 in [12]. Further, on Tyrosinase [11], the Drug metabolism entry is “Metabolite_Detected”. The selectivity ratio in data set [5] is 2. For the same molecule, the figures for the half-life (in data set [6]; in data set [7]; on Tyrosinase [8]) were 101 h, 8.7 h and 2.3 min, respectively.

As to `CC(=O)c1ccc(/N=N/N(C)C(=O)CCSc2ccc(O)cc2)cc1`, the IC50 (with B16-F10; in [1]; in the data set with A-375) was over 75 µM throughout. Besides, the “Ratio IC50” value in [4] and in data set [12] was 2 in each case. In data set [5], the selectivity ratio worked out at 2. Also, the half-life in data set [6] was 139 h; in data set [7], 4.9 h.

`CCOC(=O)c1ccc(/N=N/NC)cc1`: the IC50 (with B16-F10; in data set [1]; in the data set on HaCaT) was over 60 µM in each case.

For the molecule `CN(/N=N/c1ccc(Br)cc1)C(=O)CCSc1ccc(O)cc1`, the IC50 with B16-F10 is over 75 µM; in [1], over 75 µM; in the data set with A-375, 55 µM. In addition, the “Ratio IC50” value in data set [4] and in data set [12] was 2 each time. Moreover, the selectivity ratio in data set [5] worked out at 2. The half-life in data set [6] was 106 h; in [7], 8.3 h; on Tyrosinase [8], 2.1 min. Besides, the Drug metabolism entry on Tyrosinase [13] and on Tyrosinase [14] was “Metabolite_Detected” throughout.

`CCOC(=O)c1ccc(/N=N/N(C)C(=O)CCSc2ccc(O)cc2)cc1`: the IC50 in the data set with B16-F10 was over 75 µM; in data set [1], over 75 µM; with A-375, 61 µM. Also, the “Ratio IC50” value in data set [4] and in [12] was 2 each time. Besides, the selectivity ratio in data set [5] was determined as 2. Besides, the half-life is 130 h in data set [6] and 6.57 h in [7].

Regarding `CN/N=N/c1ccc(Br)cc1`, the IC50 (in the data set with B16-F10; in [1]; with HaCaT) was over 60 µM each time.

Consider `CN(/N=N/c1ccc(Cl)cc1)C(=O)CCSc1ccc(O)cc1`, for which the IC50 in the data set on B16-F10, in the data set with HaCaT and in the data set on A-375 was over 75 µM throughout. The “Ratio IC50” value in data set [4] and in [12] was 2 each time. Besides, in [5], the selectivity ratio came to 2.

`CN(/N=N/c1ccc(Br)cc1)C(=O)NCCSc1ccc(O)cc1`: the logD at 0.5 h in [2] worked out at 3.95. In addition, the “Ratio IC50” value in data set [3] and in data set [4] was 2 throughout. The IC50 in the data set on B16-F10 is over 75 µM; in data set [1] it was over 75 µM; with HaCaT, over 150 µM. In addition, in data set [15], the Activity entry was “Non-Toxic”. For the same molecule, the selectivity ratio in data set [5] worked out at 2. The half-life is over 240 h in data set [6], 105 h in data set [7] and 0.5 min on Tyrosinase [8]. Besides, the Drug metabolism result in [16] is “Metabolite_Notdetected”.

With `Cn1nnc2c(C(N)=O)ncn2c1=O` [TEMOZOLOMIDE], the IC50 (with B16-F10; in [1]; with HaCaT; in the data set with A-375) was over 75 µM each time.

In the case of `CN(/N=N/c1ccc(C#N)cc1)C(=O)CCSc1ccc(O)cc1`, the IC50 (with B16-F10; in data set [1]; in the data set with A-375) was over 75 µM each time. Also, the “Ratio IC50” value in data set [4] and in data set [12] was 2 throughout. Also, the selectivity ratio in data set [5] was 2. Moreover, the half-life in [6] was 86.4 h; in data set [7] it was 2.99 h.

B1: Tyrosinase (Agaricus bisporus) (protein)
chain: T1 sequence (O42713 whole entry)
Turning to B1, the Michaelis constant (Km) in data set [17], in data set [18] and in [19] was 64 µM throughout.

For the origin of these results see ChEMBL document CHEMBL4825779, “Sulfur Analogues of Tyrosine in the Development of Triazene Hybrid Compounds: A New Strategy against Melanoma” (ACS Med Chem Lett, 2021).
